Measurements: ChEMBL document CHEMBL1124364, “3-Sulfonyl-1-carba-1-dethiacephems” (1989)
≈ marks a conversion by molar mass, not a printed value.

How the values were obtained:
Type in all cases: functional
Pseudomonas aeruginosa = experiment: Minimum inhibitory concentration against Pseudomonas aeruginosa (X528)
How it was run: (§1)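 Agar dilution: compounds diluted in 0.1 M phosphate buffer pH 7.0 and incorporated into Mueller-Hinton agar with 1% Bacto-Supplement C at 50 °C. Fresh overnight cultures diluted to about 1×10^4 cells/µL; 1 µL spotted on plates. Incubated overnight at 35 °C in ambient air. MIC taken as the lowest concentration preventing visible growth.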

Providencia rettgeri = experiment: Minimum inhibitory concentration against Proteus rettgeri (C24); how it was run: as §1
Haemophilus influenzae = experiment: Minimum inhibitory concentration against Haemophilus influenzae (C.L.); how it was run: as §1
Escherichia coli [1] = experiment: Minimum inhibitory concentration against Escherichia coli (EC14); how it was run: as §1
Klebsiella [2] = experiment: Minimum inhibitory concentration against Klebsiella (X26); how it was run: as §1
Salmonella = experiment: Minimum inhibitory concentration against Salmonella (X514); how it was run: as §1
Escherichia coli [3] = experiment: Minimum inhibitory concentration against Escherichia coli (TEM beta-lactamase containing); how it was run: as §1
Streptococcus pneumoniae = experiment: Minimum inhibitory concentration against Streptococcus pneumoniae (PARK); how it was run: as §1
[4] = system: Staphylococcus epidermidis; experiment: Minimum inhibitory concentration against Staphylococcus epidermidis (222); how it was run: as §1
Morganella morganii = experiment: Minimum inhibitory concentration against Proteus morganii (PR 15); how it was run: as §1
Staphylococcus aureus = experiment: Minimum inhibitory concentration against Staphylococcus aureus (X1.1); how it was run: as §1
Streptococcus pyogenes = experiment: Minimum inhibitory concentration against Streptococcus pyogenes (C203); how it was run: as §1
Klebsiella [5] = experiment: Minimum inhibitory concentration against Klebsiella (KAE beta-lactamase containing); how it was run: as §1
Enterobacter cloacae [6] = experiment: Minimum inhibitory concentration against Enterobacter cloacae (265A beta-lactamase containing); how it was run: as §1
Enterobacter cloacae [7] = experiment: Minimum inhibitory concentration against Enterobacter cloacae (EB5); how it was run: as §1
[8] = Pseudomonas aeruginosa, read-out: MIC
[9] = Providencia rettgeri, read-out: MIC
[10] = Haemophilus influenzae, read-out: MIC
[11] = Escherichia coli, read-out: MIC
[12] = Streptococcus pneumoniae, read-out: MIC
[13] = Staphylococcus epidermidis, read-out: MIC
[14] = Morganella morganii, read-out: MIC
[15] = Staphylococcus aureus, read-out: MIC
[16] = Streptococcus pyogenes, read-out: MIC
[17] = Enterobacter cloacae, read-out: MIC

Row | MIC (Pseudomonas aeruginosa; [8]) [mg/L] | MIC (Providencia rettgeri; [9]) [mg/L] | MIC (Haemophilus influenzae; [10]) [mg/L] | MIC (Escherichia coli [1]; [11]) [mg/L] | MIC (Klebsiella [2]; Klebsiella, read-out: MIC) [mg/L] | MIC (Salmonella; Salmonella, read-out: MIC) [mg/L] | MIC (Escherichia coli [3]; [11]) [mg/L] | MIC (Streptococcus pneumoniae; [12]) [mg/L] | MIC [4, 13] [mg/L] | MIC (Morganella morganii; [14]) [mg/L] | MIC (Staphylococcus aureus; [15]) [mg/L] | MIC (Streptococcus pyogenes; [16]) [mg/L] | MIC (Klebsiella [5]; Klebsiella, read-out: MIC) [mg/L] | MIC (Enterobacter cloacae [6]; [17]) [mg/L] | MIC (Enterobacter cloacae [7]; [17]) [mg/L] | SMILES | other results
1 | > 128 | 1 (≈ 1.98 µM) | 0.25 (≈ 0.495 µM) | 2 (≈ 3.96 µM) | 1 (≈ 1.98 µM) | 0.25 (≈ 0.495 µM) | 8 (≈ 15.8 µM) | 0.06 (≈ 0.119 µM) | 16 (≈ 31.6 µM) | > 128 | 8 (≈ 15.8 µM) | 1 (≈ 1.98 µM) | > 128 | > 128 | 8 (≈ 15.8 µM) | CO/N=C(/C(=O)N[C@@H]1C(=O)N2C(C(=O)O)=C(S(=O)(=O)c3ccccc3)CC[C@H]12)c1csc(N)n1 | 
2 | > 128 | 0.5 (≈ 1.13 µM) | 0.25 (≈ 0.564 µM) | 0.25 (≈ 0.564 µM) | 0.06 (≈ 0.135 µM) | 0.125 (≈ 0.282 µM) | 1 (≈ 2.25 µM) | 0.06 (≈ 0.135 µM) | 32 (≈ 72.2 µM) | 1 (≈ 2.25 µM) | 16 (≈ 36.1 µM) | 0.06 (≈ 0.135 µM) | 64 (≈ 144 µM) | > 128 | 2 (≈ 4.51 µM) | CO/N=C(/C(=O)N[C@@H]1C(=O)N2C(C(=O)O)=C(S(C)(=O)=O)CC[C@H]12)c1csc(N)n1 | 
3 | > 128 | 64 (≈ 125 µM) | 1 (≈ 1.95 µM) | 2 (≈ 3.91 µM) | 2 (≈ 3.91 µM) | 0.5 (≈ 0.977 µM) | 128 (≈ 250 µM) | 0.03 (≈ 0.0586 µM) | 16 (≈ 31.3 µM) | 64 (≈ 125 µM) | 4 (≈ 7.82 µM) | 0.015 (≈ 0.0293 µM) | > 128 | > 128 | 8 (≈ 15.6 µM) | CO/N=C(/C(=O)N[C@@H]1C(=O)N2C(C(=O)O)=C(S(=O)(=O)c3cccs3)CC[C@H]12)c1csc(N)n1 | 
4 | > 128 | > 128 |  | 4 (≈ 10.1 µM) | 8 (≈ 20.3 µM) |  | > 128 |  | 0.5 (≈ 1.27 µM) | > 128 | 0.25 (≈ 0.634 µM) |  | > 128 | > 128 | > 128 | CS(=O)(=O)C1=C(C(=O)O)N2C(=O)[C@@H](NC(=O)COc3ccccc3)[C@H]2CC1 (stereo in doubt; 7) | MIC (Haemophilus influenzae): 16 mg/L (≈ 40.6 µM); MIC (Salmonella): 8 mg/L (≈ 20.3 µM); MIC (Streptococcus pneumoniae): 0.06 mg/L (≈ 0.152 µM); MIC (Streptococcus pyogenes): 0.015 mg/L (≈ 0.038 µM)
5 | > 128 | 0.125 (≈ 0.273 µM) | 0.25 (≈ 0.546 µM) | 0.06 (≈ 0.131 µM) | 0.06 (≈ 0.131 µM) | 0.06 (≈ 0.131 µM) |  | 0.03 (≈ 0.0656 µM) | 16 (≈ 35 µM) | 2 (≈ 4.37 µM) | 8 (≈ 17.5 µM) | 0.03 (≈ 0.0656 µM) | > 128 | > 128 | 1 (≈ 2.19 µM) | CCS(=O)(=O)C1=C(C(=O)O)N2C(=O)[C@@H](NC(=O)/C(=N/OC)c3csc(N)n3)[C@H]2CC1 | 
6 | > 128 | > 128 | 1 (≈ 1.97 µM) | 1 (≈ 1.97 µM) | 2 (≈ 3.95 µM) | 2 (≈ 3.95 µM) | 4 (≈ 7.9 µM) | 0.125 (≈ 0.247 µM) | 32 (≈ 63.2 µM) | > 128 | 16 (≈ 31.6 µM) | 0.06 (≈ 0.118 µM) | > 128 | > 128 | 16 (≈ 31.6 µM) | CO/N=C(/C(=O)N[C@@H]1C(=O)N2C(C(=O)O)=C(S(=O)(=O)c3cccnc3)CC[C@H]12)c1csc(N)n1 | 

The remaining lines, values behind:

Row | SMILES | MIC (Pseudomonas aeruginosa; [8]) [mg/L] | MIC (Providencia rettgeri; [9]) [mg/L] | MIC (Haemophilus influenzae; [10]) [mg/L] | MIC (Escherichia coli [1]; [11]) [mg/L] | MIC (Klebsiella [2]; Klebsiella, read-out: MIC) [mg/L] | MIC (Salmonella; Salmonella, read-out: MIC) [mg/L] | MIC (Escherichia coli [3]; [11]) [mg/L] | MIC (Streptococcus pneumoniae; [12]) [mg/L] | MIC [4, 13] [mg/L] | MIC (Morganella morganii; [14]) [mg/L] | MIC (Staphylococcus aureus; [15]) [mg/L] | MIC (Streptococcus pyogenes; [16]) [mg/L] | MIC (Klebsiella [5]; Klebsiella, read-out: MIC) [mg/L] | MIC (Enterobacter cloacae [6]; [17]) [mg/L] | MIC (Enterobacter cloacae [7]; [17]) [mg/L] | other results
7 | N[C@@H](C(=O)N[C@@H]1C(=O)N2C(C(=O)O)=C(Cl)CS[C@H]12)c1ccccc1 [CEFACLOR ANHYDROUS] | > 128 | 64 (≈ 174 µM) | 2 (≈ 5.44 µM) | 0.5 (≈ 1.36 µM) | 0.25 (≈ 0.68 µM) | 2 (≈ 5.44 µM) | 1 (≈ 2.72 µM) | 1 (≈ 2.72 µM) | 4 (≈ 10.9 µM) | > 128 | 2 (≈ 5.44 µM) | 0.25 (≈ 0.68 µM) | > 128 | > 128 | 16 (≈ 43.5 µM) | 
8 | CO/N=C(/C(=O)N[C@@H]1C(=O)N2C(C(=O)O)=C(S(=O)(=O)C(C)C)CC[C@H]12)c1csc(N)n1 | > 128 | 0.25 (≈ 0.53 µM) | 0.5 (≈ 1.06 µM) | 0.25 (≈ 0.53 µM) | 0.125 (≈ 0.265 µM) | 0.06 (≈ 0.127 µM) | 1 (≈ 2.12 µM) | 0.06 (≈ 0.127 µM) | 16 (≈ 33.9 µM) | 4 (≈ 8.48 µM) | 8 (≈ 17 µM) | 2 (≈ 4.24 µM) | > 128 | > 128 | 1 (≈ 2.12 µM) | 
9 | CCCS(=O)(=O)C1=C(C(=O)O)N2C(=O)[C@@H](NC(=O)/C(=N/OC)c3csc(N)n3)[C@H]2CC1 | > 128 | 4 (≈ 8.48 µM) | 0.25 (≈ 0.53 µM) | 0.125 (≈ 0.265 µM) | 0.125 (≈ 0.265 µM) | 0.125 (≈ 0.265 µM) | 1 (≈ 2.12 µM) | 0.03 (≈ 0.0636 µM) | 8 (≈ 17 µM) | 2 (≈ 4.24 µM) | 8 (≈ 17 µM) | 0.03 (≈ 0.0636 µM) | > 128 | > 128 | 1 (≈ 2.12 µM) | 
10 | CS(=O)(=O)C1=C(C(=O)O)N2C(=O)[C@@H](NC(=O)COc3ccccc3)[C@H]2SC1 (stereo in doubt; 7 (1-S)) |  |  |  |  |  |  |  |  |  |  |  |  |  |  |  | MIC (Pseudomonas aeruginosa): 128 mg/L (≈ 310 µM); MIC (Providencia rettgeri): 128 mg/L (≈ 310 µM); MIC (Haemophilus influenzae): 1 mg/L (≈ 2.42 µM); MIC (Escherichia coli [1]): 64 mg/L (≈ 155 µM); MIC (Klebsiella [2]): 8 mg/L (≈ 19.4 µM); MIC (Salmonella): 64 mg/L (≈ 155 µM); MIC (Escherichia coli [3]): 128 mg/L (≈ 310 µM); MIC (Streptococcus pneumoniae): 0.25 mg/L (≈ 0.606 µM); MIC [4]: 0.25 mg/L (≈ 0.606 µM); MIC (Morganella morganii): 128 mg/L (≈ 310 µM); MIC (Staphylococcus aureus): 0.25 mg/L (≈ 0.606 µM); MIC (Streptococcus pyogenes): 0.125 mg/L (≈ 0.303 µM); MIC (Klebsiella [5]): 128 mg/L (≈ 310 µM); MIC (Enterobacter cloacae [6]): 128 mg/L (≈ 310 µM); MIC (Enterobacter cloacae [7]): 128 mg/L (≈ 310 µM)
11 | CO/N=C(/C(=O)N[C@@H]1C(=O)N2C(C(=O)O)=C(S(=O)(=O)c3c(C)noc3C)CC[C@H]12)c1csc(N)n1 | > 128 | 16 (≈ 30.5 µM) | 0.25 (≈ 0.477 µM) | 2 (≈ 3.81 µM) | 1 (≈ 1.91 µM) | 4 (≈ 7.63 µM) | 8 (≈ 15.3 µM) | 0.03 (≈ 0.0572 µM) | 8 (≈ 15.3 µM) | 2 (≈ 3.81 µM) | 4 (≈ 7.63 µM) | 0.03 (≈ 0.0572 µM) | > 128 | > 128 | 8 (≈ 15.3 µM) | 
12 | CO/N=C(/C(=O)N[C@@H]1C(=O)N2C(C(=O)O)=C(S(=O)(=O)C3CC3)CC[C@H]12)c1csc(N)n1 | > 128 | 1 (≈ 2.13 µM) | 0.25 (≈ 0.532 µM) | 0.06 (≈ 0.128 µM) | 0.06 (≈ 0.128 µM) | 0.125 (≈ 0.266 µM) | 0.5 (≈ 1.06 µM) | 0.03 (≈ 0.0639 µM) | 8 (≈ 17 µM) | 2 (≈ 4.26 µM) | 4 (≈ 8.52 µM) | 0.015 (≈ 0.0319 µM) | > 128 | > 128 | 0.5 (≈ 1.06 µM) | 
13 | CO/N=C(\C(=O)N[C@@H]1C(=O)N2C(C(=O)O)=C(COC(C)=O)CS[C@H]12)c1csc(N)n1 [CEFOTAXIME] | 32 (≈ 70.3 µM) | 0.125 (≈ 0.274 µM) | 0.015 (≈ 0.0329 µM) | 0.03 (≈ 0.0659 µM) | 0.008 (≈ 0.0176 µM) | 0.03 (≈ 0.0659 µM) | 0.03 (≈ 0.0659 µM) | 0.015 (≈ 0.0329 µM) | 2 (≈ 4.39 µM) | 0.25 (≈ 0.549 µM) | 2 (≈ 4.39 µM) | 0.015 (≈ 0.0329 µM) | 2 (≈ 4.39 µM) | 32 (≈ 70.3 µM) | 0.125 (≈ 0.274 µM) | 
